In ChEMBL document CHEMBL1144491, “Synthesis and characterization of styrylchromone derivatives as beta-amyloid imaging agents” (Bioorg Med Chem, 2007):

Assays:
[1] = Partition coefficient, log P at pH 7.4; format: physicochemical; conditions: octanol/water
How it was run: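 HPLC-purified radioiodinated tracer partitioned between 3 mL 1-octanol and 3 mL 0.1 M phosphate buffer pH 7.4. Vortexed 3 min at room temperature, then centrifuged 5 min. 0.5 mL samples from each layer well-counted. Ratio taken of octanol to buffer cpm/0.5 mL. Octanol layer re-partitioned until values were consistent. Done in triplicate and repeated three times.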

Blood [2] = assay: Biodistribution in ddY mouse blood assessed as radioactivity at 0.5 uCi, iv after 2 mins; format: ADME, organism-based; conditions: in vivo
How it was run: (§1)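 Normal mice given no-carrier-added 125I-labelled tracer (HPLC-purified) by intravenous injection, then sampled at 2, 10, 30 and 60 min. Radioactivity expressed as % injected dose per gram of tissue, and per whole organ for stomach. Values are mean (SD) of 3–5 animals per time point.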

Blood [3] = assay: Biodistribution in ddY mouse blood assessed as radioactivity at 0.5 uCi, iv after 10 mins; format: ADME, organism-based; conditions: in vivo; how it was run: as §1
Blood [4] = assay: Biodistribution in ddY mouse blood assessed as radioactivity at 0.5 uCi, iv after30 mins; format: ADME, organism-based; conditions: in vivo, 0.5 h; how it was run: as §1
Blood [5] = assay: Biodistribution in ddY mouse blood assessed as radioactivity at 0.5 uCi, iv after 60 mins; format: ADME, organism-based; conditions: in vivo, 1 h; how it was run: as §1
Liver [6] = assay: Biodistribution in ddY mouse liver assessed as radioactivity at 0.5 uCi, iv after 2 mins; format: ADME, organism-based; conditions: in vivo; how it was run: as §1
Liver [7] = assay: Biodistribution in ddY mouse liver assessed as radioactivity at 0.5 uCi, iv after 10 mins; format: ADME, organism-based; conditions: in vivo; how it was run: as §1
Liver [8] = assay: Biodistribution in ddY mouse liver assessed as radioactivity at 0.5 uCi, iv after 30 mins; format: ADME, organism-based; conditions: in vivo, 0.5 h; how it was run: as §1
Liver [9] = assay: Biodistribution in ddY mouse liver assessed as radioactivity at 0.5 uCi, iv after 60 mins; format: ADME, organism-based; conditions: in vivo, 1 h; how it was run: as §1
Kidney [10] = assay: Biodistribution in ddY mouse kidney assessed as radioactivity at 0.5 uCi, iv after 2 mins; format: ADME, organism-based; conditions: in vivo; how it was run: as §1
Kidney [11] = assay: Biodistribution in ddY mouse kidney assessed as radioactivity at 0.5 uCi, iv after 10 mins; format: ADME, organism-based; conditions: in vivo; how it was run: as §1
Kidney [12] = assay: Biodistribution in ddY mouse kidney assessed as radioactivity at 0.5 uCi, iv after 30 mins; format: ADME, organism-based; conditions: in vivo, 0.5 h; how it was run: as §1
Kidney [13] = assay: Biodistribution in ddY mouse kidney assessed as radioactivity at 0.5 uCi, iv after 60 mins; format: ADME, organism-based; conditions: in vivo, 1 h; how it was run: as §1
Intestine [14] = assay: Biodistribution in ddY mouse intestine assessed as radioactivity at 0.5 uCi, iv after 2 mins; format: ADME, organism-based; conditions: in vivo; how it was run: as §1
Intestine [15] = assay: Biodistribution in ddY mouse intestine assessed as radioactivity at 0.5 uCi, iv after10 mins; format: ADME, organism-based; conditions: in vivo, 10 min; how it was run: as §1
Intestine [16] = assay: Biodistribution in ddY mouse intestine assessed as radioactivity at 0.5 uCi, iv after 30 mins; format: ADME, organism-based; conditions: in vivo, 0.5 h; how it was run: as §1
Intestine [17] = assay: Biodistribution in ddY mouse intestine assessed as radioactivity at 0.5 uCi, iv after 60 mins; format: ADME, organism-based; conditions: in vivo, 1 h; how it was run: as §1
Spleen [18] = assay: Biodistribution in ddY mouse spleen assessed as radioactivity at 0.5 uCi, iv after 2 mins; format: ADME, organism-based; conditions: in vivo; how it was run: as §1
Spleen [19] = assay: Biodistribution in ddY mouse spleen assessed as radioactivity at 0.5 uCi, iv after 10 mins; format: ADME, organism-based; conditions: in vivo; how it was run: as §1
Spleen [20] = assay: Biodistribution in ddY mouse spleen assessed as radioactivity at 0.5 uCi, iv after 30 mins; format: ADME, organism-based; conditions: in vivo, 0.5 h; how it was run: as §1
Spleen [21] = assay: Biodistribution in ddY mouse spleen assessed as radioactivity at 0.5 uCi, iv after 60 mins; format: ADME, organism-based; conditions: in vivo, 1 h; how it was run: as §1
Pancreas [22] = assay: Biodistribution in ddY mouse pancreas assessed as radioactivity at 0.5 uCi, iv after 2 mins; format: ADME, organism-based; conditions: in vivo; how it was run: as §1
Pancreas [23] = assay: Biodistribution in ddY mouse pancreas assessed as radioactivity at 0.5 uCi, iv after 10 mins; format: ADME, organism-based; conditions: in vivo; how it was run: as §1
Pancreas [24] = assay: Biodistribution in iv dosed ddY mouse pancreas assessed as radioactivity after 30 mins; format: ADME, organism-based; conditions: in vivo, 0.5 h; how it was run: as §1
Pancreas [25] = assay: Biodistribution in ddY mouse pancreas assessed as radioactivity at 0.5 uCi, iv after 60 mins; format: ADME, organism-based; conditions: in vivo, 1 h; how it was run: as §1
Heart [26] = assay: Biodistribution in ddY mouse heart assessed as radioactivity at 0.5 uCi, iv after 2 mins; format: ADME, organism-based; conditions: in vivo; how it was run: as §1
Heart [27] = assay: Biodistribution in ddY mouse heart assessed as radioactivity at 0.5 uCi, iv after 10 mins; format: ADME, organism-based; conditions: in vivo; how it was run: as §1
Heart [28] = assay: Biodistribution in ddY mouse heart assessed as radioactivity at 0.5 uCi, iv after 30 mins; format: ADME, organism-based; conditions: in vivo, 0.5 h; how it was run: as §1
Heart [29] = assay: Biodistribution in ddY mouse heart assessed as radioactivity at 0.5 uCi, iv after 60 mins; format: ADME, organism-based; conditions: in vivo, 1 h; how it was run: as §1
Stomach [30] = assay: Biodistribution in ddY mouse stomach assessed as radioactivity at 0.5 uCi, iv after 2 mins; format: ADME, organism-based; conditions: in vivo; how it was run: as §1
Stomach [31] = assay: Biodistribution in ddY mouse stomach assessed as radioactivity at 0.5 uCi, iv after10 mins; format: ADME, organism-based; conditions: in vivo, 10 min; how it was run: as §1
Stomach [32] = assay: Biodistribution in ddY mouse stomach assessed as radioactivity at 0.5 uCi, iv after 30 mins; format: ADME, organism-based; conditions: in vivo, 0.5 h; how it was run: as §1
Stomach [33] = assay: Biodistribution in ddY mouse stomach assessed as radioactivity at 0.5 uCi, iv after 60 mins; format: ADME, organism-based; conditions: in vivo, 1 h; how it was run: as §1
Brain [34] = assay: Biodistribution in ddY mouse brain assessed as radioactivity at 0.5 uCi, iv after 2 mins; format: ADME, organism-based; conditions: in vivo; how it was run: as §1
Brain [35] = assay: Biodistribution in ddY mouse brain assessed as radioactivity at 0.5 uCi, iv after 10 mins; format: ADME, organism-based; conditions: in vivo; how it was run: as §1
Brain [36] = assay: Biodistribution in ddY mouse brain assessed as radioactivity at 0.5 uCi, iv after 30 mins; format: ADME, organism-based; conditions: in vivo, 0.5 h; how it was run: as §1
Brain [37] = assay: Biodistribution in ddY mouse brain assessed as radioactivity at 0.5 uCi, iv after 60 mins; format: ADME, organism-based; conditions: in vivo; how it was run: as §1
[38] = Binding affinity at amyloid peptide plaques; design: species or system Homo sapiens
How it was run: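 Saturation binding to synthetic Aβ(1–40) aggregates (57 nM final), pre-aggregated at 0.5 mg/mL in pH 7.4 10 mM sodium phosphate/1 mM EDTA, 37 °C, 42 h with shaking. Radioiodinated ligand 1–125 nM final (made by mixing with cold compound), in 10% ethanol, 3 h at room temperature. Filtered on GF/B, bound 125I gamma-counted. Nonspecific binding defined with 1 µM cold ligand. Kd by Scatchard analysis.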

| logD [1] | Drug uptake (Blood [2]) | Drug uptake (Blood [3]) | Drug uptake (Blood [4]) | Drug uptake (Liver [6]) | Drug uptake (Liver [7]) | Drug uptake (Liver [8]) | Drug uptake (Kidney [10]) | Drug uptake (Kidney [11]) | Drug uptake (Kidney [12]) | Drug uptake (Intestine [14]) | Drug uptake (Intestine [15]) | Drug uptake (Intestine [16]) | Drug uptake (Spleen [18]) | Drug uptake (Spleen [19]) | Drug uptake (Spleen [20]) | Drug uptake (Pancreas [22]) | Drug uptake (Pancreas [23]) | Drug uptake (Pancreas [24]) | Drug uptake (Brain [34]) | SMILES | also measured |
| --- | --- | --- | --- | --- | --- | --- | --- | --- | --- | --- | --- | --- | --- | --- | --- | --- | --- | --- | --- | --- | --- |
| 1.65 | 2.34 % ID/g | 2.44 % ID/g | 2.56 % ID/g | 13.23 % ID/g | 14.49 % ID/g | 10.27 % ID/g | 11.94 % ID/g | 6.99 % ID/g | 4.91 % ID/g | 2.84 % ID/g | 5.51 % ID/g | 11.71 % ID/g | 4.23 % ID/g | 3.64 % ID/g | 2.92 % ID/g | 6.58 % ID/g | 5.18 % ID/g | 3.07 % ID/g | 4.88 % ID/g | Nc1ccc(/C=C/c2cc(=O)c3cc([125I])ccc3o2)cc1 | Drug uptake (Blood [5]): 2.27 % ID/g; Drug uptake (Liver [9]): 8.16 % ID/g; Drug uptake (Kidney [13]): 3.76 % ID/g; Drug uptake (Intestine [17]): 16.08 % ID/g; Drug uptake (Spleen [21]): 2.16 % ID/g; Drug uptake (Pancreas [25]): 1.11 % ID/g; Drug uptake (Heart [26]): 8.4 % ID/g; Drug uptake (Heart [27]): 3.78 % ID/g; Drug uptake (Heart [28]): 2.43 % ID/g; Drug uptake (Heart [29]): 1.64 % ID/g; Drug uptake (Stomach [30]): 1.24 %ID; Drug uptake (Stomach [31]): 1.81 %ID; Drug uptake (Stomach [32]): 2.17 %ID; Drug uptake (Stomach [33]): 3.29 %ID; Drug uptake (Brain [35]): 4.4 % ID/g; Drug uptake (Brain [36]): 2.78 % ID/g; Drug uptake (Brain [37]; 1 h): 1.62 % ID/g; Kd [38]: 32 nM |
| 2.15 | 3.21 % ID/g | 2.44 % ID/g | 2.19 % ID/g | 14.55 % ID/g | 14.41 % ID/g | 11.13 % ID/g | 10.41 % ID/g | 7.05 % ID/g | 5.48 % ID/g | 2.59 % ID/g | 8.55 % ID/g | 16.72 % ID/g | 3.88 % ID/g | 4.42 % ID/g | 2.66 % ID/g | 4.92 % ID/g | 3.56 % ID/g | 2.25 % ID/g | 2.84 % ID/g | CNc1ccc(/C=C/c2cc(=O)c3cc([125I])ccc3o2)cc1 | Drug uptake (Blood [5]): 1.79 % ID/g; Drug uptake (Liver [9]): 7.82 % ID/g; Drug uptake (Kidney [13]): 3.52 % ID/g; Drug uptake (Intestine [17]): 19.16 % ID/g; Drug uptake (Spleen [21]): 1.51 % ID/g; Drug uptake (Pancreas [25]): 1.32 % ID/g; Drug uptake (Heart [26]): 6.92 % ID/g; Drug uptake (Heart [27]): 3.31 % ID/g; Drug uptake (Heart [28]): 2.09 % ID/g; Drug uptake (Heart [29]): 1.47 % ID/g; Drug uptake (Stomach [30]): 1 %ID; Drug uptake (Stomach [31]): 1.89 %ID; Drug uptake (Stomach [32]): 2.01 %ID; Drug uptake (Stomach [33]): 1.9 %ID; Drug uptake (Brain [35]): 2.96 % ID/g; Drug uptake (Brain [36]): 1.86 % ID/g; Drug uptake (Brain [37]; 1 h): 0.99 % ID/g; Kd [38]: 17.5 nM |
| 2.65 | 2.62 % ID/g | 1.44 % ID/g | 1.13 % ID/g | 11.17 % ID/g | 10.15 % ID/g | 7.72 % ID/g | 6.7 % ID/g | 4.51 % ID/g | 3.69 % ID/g | 1.45 % ID/g | 4.95 % ID/g | 12.68 % ID/g | 2.43 % ID/g | 2.01 % ID/g | 1.38 % ID/g | 3.02 % ID/g | 2.73 % ID/g | 1.34 % ID/g | 1.14 % ID/g | CN(C)c1ccc(/C=C/c2cc(=O)c3cc([125I])ccc3o2)cc1 | Drug uptake (Heart [26]): 6.25 % ID/g; Drug uptake (Heart [27]): 1.75 % ID/g; Drug uptake (Heart [28]): 1.27 % ID/g; Drug uptake (Stomach [30]): 0.7 %ID; Drug uptake (Stomach [31]): 1.14 %ID; Drug uptake (Stomach [32]): 1.23 %ID; Drug uptake (Brain [35]): 1.76 % ID/g; Drug uptake (Brain [36]): 1.37 % ID/g; Kd [38]: 8.7 nM |
|  |  |  |  |  |  |  |  |  |  |  |  |  |  |  |  |  |  |  | 2.88% | CN(C)c1ccc(-c2cn3cc([125I])ccc3n2)cc1 | Drug uptake (Brain [37]; 30 min, in the assay text read “after 30 mins” for “after 60 mins”): 0.26 % ID/g; Ki [38]: […] |
